Calls of active or inactive are those of the source. No cut-off for these calls is given here.
Assays:
[1] = target: T1, Estrogen receptor (Mus musculus) (UniProt P19785); test: Reversal of increase in DNA-binding activity of ERalpha in nuclear extracts of mouse MC3T3-E1 cells by electrophoretic mobility shift assays in presence of PP2; format: cell-based
T1 sequence (whole entry): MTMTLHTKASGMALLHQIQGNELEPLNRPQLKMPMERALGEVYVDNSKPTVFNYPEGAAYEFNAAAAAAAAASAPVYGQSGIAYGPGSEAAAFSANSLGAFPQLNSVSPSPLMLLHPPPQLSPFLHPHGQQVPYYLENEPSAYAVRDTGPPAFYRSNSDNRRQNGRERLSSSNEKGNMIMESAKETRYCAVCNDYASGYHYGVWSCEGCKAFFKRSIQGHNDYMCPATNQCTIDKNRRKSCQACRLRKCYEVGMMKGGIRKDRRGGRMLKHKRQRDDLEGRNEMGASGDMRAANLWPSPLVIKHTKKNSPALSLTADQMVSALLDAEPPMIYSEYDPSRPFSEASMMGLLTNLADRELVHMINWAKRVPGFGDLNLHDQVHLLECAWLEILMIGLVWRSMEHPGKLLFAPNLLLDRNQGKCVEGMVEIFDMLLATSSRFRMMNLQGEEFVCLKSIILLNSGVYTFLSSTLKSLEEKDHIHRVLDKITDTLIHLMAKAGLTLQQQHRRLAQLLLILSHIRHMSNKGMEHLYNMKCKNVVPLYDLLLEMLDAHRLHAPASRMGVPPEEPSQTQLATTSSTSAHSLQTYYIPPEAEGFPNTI
Method in brief: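 Nuclear extracts of MC3T3-E1 cells. ER-binding probe [α-32P]dCTP end-labeled, 20-min binding at room temperature, 5-fold unlabeled competitor where used. Complexes resolved on 5% nondenaturing PAGE in Tris-borate-EDTA pH 8.3, then autoradiography.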

Osteoblast [2] = test: Increase in osteopontin mRNA levels in rat primary osteoblast cells at 1 uM after 72 hrs by RT-PCR; format: functional, cell-based
Method in brief: (§1)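 Cells treated with 1 μm for 72 h; osteocalcin and osteopontin mRNA by RT-PCR, 30 cycles (95/52/72 °C, 1 min each), ethidium bromide–stained agarose gels; repeated at least twice from at least two cDNA preparations.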

[3] = target: Forkhead box protein O3 (Homo sapiens) (UniProt O43524); test: Enhancement of FOXO3a activity in human MDA-MB-231 cells transfected with dominant negative Akt mutant; format: cell-based
Chain of Forkhead box protein O3 (Homo sapiens) (O43524 whole entry): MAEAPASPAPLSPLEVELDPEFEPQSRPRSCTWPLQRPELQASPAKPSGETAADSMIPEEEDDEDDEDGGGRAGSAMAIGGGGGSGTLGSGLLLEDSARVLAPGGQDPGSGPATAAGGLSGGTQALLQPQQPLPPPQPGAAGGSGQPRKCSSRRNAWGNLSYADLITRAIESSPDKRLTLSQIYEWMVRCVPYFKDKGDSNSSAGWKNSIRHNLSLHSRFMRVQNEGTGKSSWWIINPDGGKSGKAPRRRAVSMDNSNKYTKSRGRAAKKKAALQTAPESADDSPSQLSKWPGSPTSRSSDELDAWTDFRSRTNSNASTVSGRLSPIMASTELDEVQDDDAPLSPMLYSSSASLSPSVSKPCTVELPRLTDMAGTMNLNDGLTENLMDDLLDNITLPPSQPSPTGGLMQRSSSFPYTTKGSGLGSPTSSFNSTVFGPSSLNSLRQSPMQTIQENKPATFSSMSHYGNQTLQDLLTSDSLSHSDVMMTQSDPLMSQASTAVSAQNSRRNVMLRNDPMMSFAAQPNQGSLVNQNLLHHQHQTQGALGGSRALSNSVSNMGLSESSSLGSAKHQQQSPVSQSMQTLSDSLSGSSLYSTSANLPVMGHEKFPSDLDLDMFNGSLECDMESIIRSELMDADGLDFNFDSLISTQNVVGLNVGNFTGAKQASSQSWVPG
Method in brief: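 MDA-MB-231 cells transfected with vector, constitutively active Akt or dominant negative Akt, treated ± compound; analyzed by Western blotting and BMP-2 promoter luciferase activity.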

MC3T3-E1 [4] = test: Reversal of induction in ER.DNA complex in mouse MC3T3-E1 cells at 1 uM by RT-PCR in presence of ICI-182780; format: functional, cell-based
Method in brief: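 BMP-2 promoter quantified by real-time PCR (45 cycles, 61 °C anneal), reported as IP-to-input Ct ratio. DN-Src by 3 μg vector, PP2 at 10 μM; ICI182780 and tamoxifen at indicated concentrations.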

MC3T3-E1 [5] = test: Increase in osteopontin levels in mouse MC3T3-E1 cells at 1 uM after 72 hrs by ELISA; format: functional, cell-based
Method in brief: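 Cells treated with 1 μm for 72 h; osteocalcin or osteopontin in culture medium by sandwich ELISA, HRP-streptavidin/TMB, 450 nm; percent change versus untreated control.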

Rattus norvegicus [6] = test: Increase in serum BMP2 levels in ovariectomized Wistar rat at 10 mg/kg, po after 10 weeks by ELISA relative to sham operated control; format: functional, organism-based; set-up: dose 10 mg/kg
Method in brief: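 Ovariectomized rats given indicated doses or estrogen by oral feeding; serum BMP-2 by ELISA 10 weeks after surgery; compared with sham-operated group; n = 8/group, means ± S.D.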

Osteoblast [7] = test: Effect on procollagen 4 alpha 6 gene expression in rat primary osteoblast cells assessed as expression ratio of treated to untreated control by microarray analysis; format: functional
Method in brief: (§2)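 Resveratrol-treated and vehicle-treated primary osteoblasts were profiled on a mouse osteogenesis-focused cDNA array (GEArray Q series) built to track gene expression during osteogenic differentiation. Each gene's signal in treated cells was expressed as a ratio to untreated control.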

Osteoblast [8] = test: Effect on secreted acidic cysteine rich glycoprotein gene expression in rat primary osteoblast cells assessed as expression ratio of treated to untreated control by microarray analysis; format: functional; method in brief: as §2
MC3T3-E1 [9] = test: Increase in BMP2 mRNA levels in mouse MC3T3-E1 cells at 1 uM by RT-PCR method; format: functional, cell-based; conditions: TDE = time-dependent effect
Method in brief: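 Cells treated with 1 μm for 48 h; BMP-2 mRNA measured by quantitative real-time RT-PCR (SYBR Green, 0.5 μm each primer, 4 mm MgCl2, fluorescence read at 82 °C) and normalized.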

[10] = Reversal of increase in pBMP2 expression in mouse MC3T3-E1 cells expressing small interfering RNA for FOXA1 protein at 1 uM by luciferase method; format: functional, cell-based
Osteoblast [11] = test: Effect on procollagen 4 alpha 2 gene expression in rat primary osteoblast cells assessed as expression ratio of treated to untreated control by microarray analysis; format: functional; method in brief: as §2
Osteoblast [12] = test: Increase in osteocalcin mRNA levels in rat primary osteoblast cells at 1 uM after 72 hrs by RT-PCR; format: functional, cell-based; method in brief: as §1
Rattus norvegicus [13] = test: Increase in bone mineral density in ovariectomized Wistar rat dosed orally after 10 weeks; format: functional, organism-based
Method in brief: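 Female Wistar rats sham-operated or ovariectomized, fed compound orally every 2 days at indicated doses; femur/tibia BMD by DEXA under ketamine (87 mg/kg)/xylazine (13 mg/kg) anesthesia and serum ALP measured 10 weeks after surgery; n = 8/group, means ± S.D.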

MC3T3-E1 [14] = test: Increase in BMP2 expression in mouse MC3T3-E1 cells expressing pBMP2 mutant at 1 uM after 4 hrs by luciferase method relative to control; format: functional, cell-based
Method in brief: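 MC3T3-E1 cells transfected with BMP-2 promoter–luciferase constructs (full promoter or deletions), treated with 1 μm or vehicle for 4 h; Dual-Luciferase assay; means ± S.D.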

MCF7 = test: Antitumor activity against human MCF7 cells xenografted in SCID mouse orthotropic model assessed as inhibition of 17beta estradiol-induced tumor weight at 10 mg/kg for 2 days; format: functional; set-up: scale not given: the % may be the effect or the level left
Method in brief: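 Tumor cells were inoculated orthotopically into the mammary fat pad of 6-week-old female SCID mice. […] Tumor volume was calculated as LW2/2. Tumor formation was scored as mice with tumors per total (20 per group), and tumor weight as mean ± S.D. Groups were compared by one-way ANOVA with LSD post-hoc comparisons.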

MDA-MB-231 = test: Induction of FOXO3a nuclear accumulation in human MDA-MB-231 cells FOXO3a-specific small interfering RNA xenografted in nude mice at 10 mg/kg for 2 days; format: functional, organism-based; set-up: dose 10 mg/kg
Osteoblast [15] = test: Effect on FMS-like tyrosine kinase 1 gene expression in rat primary osteoblast cells assessed as expression ratio of treated to untreated control by microarray analysis; format: functional
Osteoblast [16] = test: Effect on procollagen 14alpha 1 gene expression in rat primary osteoblast cells assessed as expression ratio of treated to untreated control by microarray analysis; format: functional; method in brief: as §2
MC3T3-E1 [17] = test: Inhibition of antiapoptotic activity in mouse MC3T3-E1 cells at 1 uM after 48 hrs in presence of noggin; format: functional, cell-based
[18] = target: RAC-alpha serine/threonine-protein kinase (Homo sapiens) (UniProt P31749); test: Reversal of induction of Akt inactivation in human MDA-MB-231 cells transfected with constitutively activated Akt mutant; format: cell-based
Chain of RAC-alpha serine/threonine-protein kinase (Homo sapiens) (P31749 whole entry): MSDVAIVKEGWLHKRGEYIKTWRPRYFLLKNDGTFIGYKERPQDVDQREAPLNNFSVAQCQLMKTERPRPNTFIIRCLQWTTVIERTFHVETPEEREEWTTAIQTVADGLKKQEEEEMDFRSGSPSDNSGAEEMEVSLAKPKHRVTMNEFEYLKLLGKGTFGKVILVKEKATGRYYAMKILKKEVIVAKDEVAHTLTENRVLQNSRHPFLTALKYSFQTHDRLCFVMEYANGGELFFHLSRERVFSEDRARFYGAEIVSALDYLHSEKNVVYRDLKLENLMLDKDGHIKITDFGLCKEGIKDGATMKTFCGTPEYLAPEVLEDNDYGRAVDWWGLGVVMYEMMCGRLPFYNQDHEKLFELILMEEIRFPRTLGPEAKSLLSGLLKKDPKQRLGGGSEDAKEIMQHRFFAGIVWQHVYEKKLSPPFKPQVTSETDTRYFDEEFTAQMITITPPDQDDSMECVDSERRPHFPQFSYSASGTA

Oc1ccc(/C=C/c2cc(O)cc(O)c2)cc1 [RESVERATROL]
Activity [1]: Active
Activity (Osteoblast [2]): Active
Activity [3]: Active
Activity (MC3T3-E1 [4]): Dose-dependent effect
Activity (MC3T3-E1 [5]): Active
Activity (Rattus norvegicus [6]): Active
Ratio (Osteoblast [7]): 3.689
Ratio (Osteoblast [8]): 1.6
Activity (MC3T3-E1 [9]): tde
Activity [10]: Active
Ratio (Osteoblast [11]): 4.48
Activity (Osteoblast [12]): Active
Activity (Rattus norvegicus [13]): Dose-dependent effect
Activity (MC3T3-E1 [14]): Active
Activity (MCF7): 54.6%
Activity (MDA-MB-231): Active
Ratio (Osteoblast [15]): 0.41
Ratio (Osteoblast [16]): 3.76
Activity (MC3T3-E1 [17]): Active
Activity [18]: Active
